Results taken from ChEMBL document CHEMBL4138089, “Novel Imidazo[4,5-c][1,2,6]thiadiazine 2,2-dioxides as antiproliferative trypanosoma cruzi drugs: Computational screening from neural network, synthesis and in vivo biological properties” (Eur J Med Chem, 2017).
Active and inactive are the calls of the source. No cut-off for these calls is given here.

Assays:
[1] = system: Trypanosoma cruzi; test: Growth inhibition of Trypanosoma cruzi Tulahuen 2 epimastigotes at 25 uM after 5 days relative to control; type: functional; conditions: Tulahuen 2, 120 h, read-out: GI
[2] = system: Trypanosoma cruzi; test: Antitrypanosomal activity against Trypanosoma cruzi Tulahuen 2 epimastigotes after 5 days; type: functional, organism-based; conditions: Tulahuen 2, 120 h
[3] = system: Trypanosoma cruzi; test: Growth inhibition of Trypanosoma cruzi clone CL B5 amastigotes harboring lacZ derived from infected mouse NCTC-929 cells at 25 uM after 7 days by beta-galactosidase reporter gene assay relative to control; type: functional; conditions: clone CL B5, NCTC-929, 168 h, read-out: GI
How it was run: (§1)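 NCTC-929 fibroblasts seeded 10,000 cells/well in MEM, attached 2-3 h at 37°C, 5% CO2, then infected with NCTC-929-derived CL-B5 lacZ trypomastigotes (1:6 cells:parasites) for 24 h at 33°C. Washed in PBS, drug in DMSO added in fresh medium, 7 days at 33°C. CPRG (400 µM, pH 7.4, 3% Triton X-100) added, 3 h at 37°C, A595. PGIa computed against infected untreated wells after subtracting uninfected-cell background. IC50a derived from PGIa.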

[4] = system: J774; test: Cytotoxicity against mouse J774 cells assessed as reduction in cell viability after 48 hrs by MTT assay; type: cell-based; conditions: J774, 48 h
How it was run: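 J774 macrophages, 37°C, 5% CO2, 48 h with compounds in DMSO at 100, 200 and 400 μM. Viability from mitochondrial activity by MTT/formazan.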

[5] = Selectivity index, ratio of IC50 for mouse J774 cells to IC50 for Trypanosoma cruzi Tulahuen 2 epimastigotes; type: toxicity; conditions: J774 cells versus Trypanosoma cruzi Tulahuen 2 epimastigotes, read-out: Ratio IC50
[6] = system: Trypanosoma cruzi; test: Growth inhibition of Trypanosoma cruzi clone CL B5 epimastigotes at 25 uM after 72 hrs by beta-galactosidase reporter gene assay relative to control; type: functional; conditions: clone CL B5, 72 h, read-out: GI
[7] = system: Trypanosoma cruzi; test: Antitrypanosomal activity against Trypanosoma cruzi clone CL B5 epimastigotes at 25 uM after 72 hrs by beta-galactosidase reporter gene assay; type: functional, organism-based; conditions: clone CL B5, 72 h
[8] = system: L929; test: Cytotoxicity against mouse NCTC-929 cells assessed as reduction in cell viability after 48 hrs by resazurin dye-based assay; conditions: L929, 48 h
How it was run: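 NCTC-929 fibroblasts, 15,000 cells/well in MEM, attached 3 h at 37°C/5% CO2, then compounds in fresh medium 48 h. Resazurin (2 mM stock in PBS, pH 7.0) added for 3 h more; fluorescence ex 535/em 590 nm. Growth and medium controls on each plate.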

[9] = Selectivity index, ratio of IC50 for mouse NCTC-929 cells to IC50 for Trypanosoma cruzi clone CL B5 epimastigotes; type: toxicity; conditions: read-out: Ratio IC50
[10] = biological target: Cruzipain (Trypanosoma cruzi, UniProt P25779); test: Inhibition of Trypanosoma cruzi cruzipain using Bz-Pro-Phe-Arg-p-NA as a chromogenic substrate preincubated for 10 mins followed by substrate addition measured for 5 mins by spectrophotometry
How it was run: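 Cruzipain preincubated 10 min at ambient temperature in 50 mM Tris-HCl pH 7.6 with 10 mM mercaptoethanol and 25, 50 or 100 μM inhibitor (DMSO). Controls carry the same DMSO level and define 100% activity.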

[11] = system: Mus musculus; test: Antitrypanosomal activity against bloodstream forms of Trypanosoma cruzi Y infected in NMRI mouse assessed as decrease in number of blood trypomastigotes at 100 mg/kg, po administerd for 5 consecutive days starting from day 5 post infection measured from 4th day of treatment; type: functional, organism-based
[12] = system: Salmonella typhimurium; test: Genotoxicity in Salmonella typhimurium TA98 up to 500 ug/plate in absence of mouse liver S9 fraction by Ames test; type: toxicity, organism-based; conditions: salmonella enterica subsp. enterica serovar typhimurium
How it was run: (§2)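 TA98 by direct plate incorporation on minimal glucose agar with Vogel-Bonner E; toxicity to the strain checked first. Compounds in DMSO, in triplicate, top dose 500 µg/plate; ± Aroclor-induced mouse liver S9 (500 µL). Positive controls 4-nitro-o-phenylenediamine 20.0 µg/plate (no S9), 2-aminofluorene 10.0 µg/plate (S9); DMSO negative. Manual revertant counts, mean of two experiments ±SD; mutagenic if ≥2× negative control at two consecutive doses.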

[13] = system: Salmonella typhimurium; test: Genotoxicity in Salmonella typhimurium TA98 up to 500 ug/plate in presence of mouse liver S9 fraction by Ames test; type: toxicity, organism-based; conditions: salmonella enterica subsp. enterica serovar typhimurium; how it was run: as §2
[14] = system: Trypanosoma cruzi; test: Antitrypanosomal activity against bloodstream forms of Trypanosoma cruzi Y infected in NMRI mouse assessed as mouse survival at 100 mg/kg, po administerd for 5 consecutive days starting from day 5 post infection; conditions: 720 h
[15] = biological target: Cruzipain (Trypanosoma cruzi) (UniProt P25779); test: Inhibition of Trypanosoma cruzi cruzipain at 100 uM using Bz-Pro-Phe-Arg-p-NA as a chromogenic substrate preincubated for 10 mins followed by substrate addition measured for 5 mins by spectrophotometer relative to control
How it was run: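 Cruzipain preincubated 10 min at ambient temperature in 50 mM Tris-HCl pH 7.6 with 10 mM mercaptoethanol and 25, 50 or 100 μM inhibitor (DMSO). Bz-Pro-Phe-Arg-p-NA then added at 150 μM final, A410 followed for 5 min. Controls carry the same DMSO level and define 100% activity.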

[16] = system: Trypanosoma cruzi; test: Antitrypanosomal activity against Trypanosoma cruzi clone CL B5 amastigotes harboring lacZ infected in mouse NCTC-929 cells after 7 days by beta-galactosidase reporter gene assay; type: functional, organism-based; conditions: clone CL B5, NCTC-929, 168 h; how it was run: as §1

Sequence of Cruzipain (P25779 whole entry): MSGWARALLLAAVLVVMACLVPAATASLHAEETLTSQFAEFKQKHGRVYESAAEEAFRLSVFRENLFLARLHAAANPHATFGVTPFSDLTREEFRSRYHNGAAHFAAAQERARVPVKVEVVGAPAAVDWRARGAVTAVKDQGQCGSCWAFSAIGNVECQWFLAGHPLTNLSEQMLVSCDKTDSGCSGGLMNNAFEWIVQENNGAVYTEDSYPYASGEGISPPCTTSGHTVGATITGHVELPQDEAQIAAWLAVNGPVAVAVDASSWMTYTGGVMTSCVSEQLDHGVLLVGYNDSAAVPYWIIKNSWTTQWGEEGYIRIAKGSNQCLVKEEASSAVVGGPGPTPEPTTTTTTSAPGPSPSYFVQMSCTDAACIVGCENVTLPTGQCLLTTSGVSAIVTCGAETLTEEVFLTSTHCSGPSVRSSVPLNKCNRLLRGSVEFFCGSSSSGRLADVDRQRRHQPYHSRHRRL
Sequence of Cruzipain (Trypanosoma cruzi) (P25779 123-467 limits assumed): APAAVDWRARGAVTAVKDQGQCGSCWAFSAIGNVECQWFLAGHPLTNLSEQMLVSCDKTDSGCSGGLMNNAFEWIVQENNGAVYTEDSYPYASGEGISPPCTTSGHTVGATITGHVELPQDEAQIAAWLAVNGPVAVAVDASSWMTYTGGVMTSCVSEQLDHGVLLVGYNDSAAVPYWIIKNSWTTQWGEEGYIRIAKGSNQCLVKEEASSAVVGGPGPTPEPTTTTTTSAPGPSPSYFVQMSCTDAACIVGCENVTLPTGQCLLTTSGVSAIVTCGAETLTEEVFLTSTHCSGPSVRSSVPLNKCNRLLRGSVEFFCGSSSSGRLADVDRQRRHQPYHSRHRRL

Structure (SMILES)	inhibition of growth at 25 µM [1] [%]	IC50 [2] [µM]	selectivity ratio [5]	inhibition of growth at 25 µM [6] [%]	also measured
NC1=NS(=O)(=O)Nc2nc(-c3cccnc3)[nH]c21	37.5	> 25	–	–	–
NC1=NS(=O)(=O)N(Cc2ccccc2)c2nc(-c3ccccc3)n(Cc3ccccc3)c21	100	4.5	22	60.8	inhibition of growth at 25 µM [3]: 90.2%; IC50 [4]: 100 µM; IC50 [7]: 3.6 µM; IC50 [8]: < 64 µM; selectivity ratio [9]: < 17.8; IC50 [10]: 81 µM; Activity [11]: Active; Activity [12]: Non-Toxic; Activity [13]: Non-Toxic; survival at 100 mg/kg [14]: 87.5%
NC1=NS(=O)(=O)N(Cc2ccccc2)c2nc(-c3ccccc3)[nH]c21	41.6	29.5	–	–	–
NC1=NS(=O)(=O)Nc2[nH]c(-c3ccccc3)nc21	39.6	> 25	–	–	–
CN1c2nc(-c3ccccc3)[nH]c2C(N)=NS1(=O)=O	58	16.7	7.7	11.3	IC50 [4]: 128 µM; IC50 [7]: > 25 µM; inhibition [15]: 27.4%; Activity [12]: Non-Toxic; Activity [13]: Non-Toxic
NC1=NS(=O)(=O)Nc2nc(CCc3ccccc3)[nH]c21	73.6	11.5	> 34.8	51.1	IC50 [4]: > 400 µM; IC50 [7]: 17.5 µM; IC50 [8]: > 256 µM; selectivity ratio [9]: > 14.6; inhibition [15]: 39%
NC1=NS(=O)(=O)Nc2nc(C3CCOC3)[nH]c21 (stereo unspecified)	56.4	20.3	–	–	–
NC1=NS(=O)(=O)N(Cc2ccc(Cl)cc2)c2nc(-c3ccccc3F)[nH]c21	86.3	7	< 14.2	42.1	IC50 [4]: < 100 µM; IC50 [7]: > 25 µM; IC50 [10]: 86 µM
NC1=NS(=O)(=O)Nc2nc(-c3ccccc3F)[nH]c21	57.8	20.2	–	–	–
NC1=NS(=O)(=O)Nc2nc(-c3ccsc3)[nH]c21	51.3	22.2	–	–	–
NC1=NS(=O)(=O)N(Cc2ccccc2)c2nc(C3CCCCC3)n(Cc3ccccc3)c21	45.7	28.7	–	–	–
NC1=NS(=O)(=O)Nc2nc(C3CCCC3)[nH]c21	42.2	28.9	–	–	–
CN1c2nc(-c3ccsc3)[nH]c2C(N)=NS1(=O)=O	46.3	26.2	–	–	–
CN(C)c1ccc(-c2nc3c([nH]2)C(N)=NS(=O)(=O)N3)cc1	42.8	28.5	–	–	–
O=C(Cn1ccnc1[N+](=O)[O-])NCc1ccccc1 [BENZNIDAZOLE]	–	–	–	49	inhibition of growth at 25 µM [3]: 100%; IC50 [8]: > 256 µM; selectivity ratio [9]: > 9.4; IC50 [16]: 0.8 µM
CC1CS(=O)(=O)CCN1/N=C/c1ccc([N+](=O)[O-])o1 (stereo unspecified) [NIFURTIMOX]	–	–	41	82.2	inhibition of growth at 25 µM [3]: 100%; IC50 [8]: > 256 µM; selectivity ratio [9]: > 71.1; IC50 [16]: < 0.5 µM
Cc1nc2c([nH]1)C(N)=NS(=O)(=O)N2	38.7	> 25	–	–	–
NC1=NS(=O)(=O)N(Cc2ccc(Cl)cc2)c2nc(C3CCCCC3)[nH]c21	0	> 25	–	–	–
NC1=NS(=O)(=O)Nc2nc(Cc3ccccc3)[nH]c21	59.7	12.7 to 16.2	> 31	17.7	IC50 [7]: > 25 µM; IC50 [10]: 23 µM; Activity [12]: Non-Toxic; Activity [13]: Non-Toxic
CCc1nc2c([nH]1)C(N)=NS(=O)(=O)N2	43	28.5	–	–	–
NC1=NS(=O)(=O)Nc2nc(C3CCCCC3)[nH]c21	72.3	12.7 to 16.2	> 25	54.8	inhibition of growth at 25 µM [3]: 0%; IC50 [7]: 2.5 µM; IC50 [8]: > 256 µM; selectivity ratio [9]: > 102; IC50 [10]: 12 µM; Activity [11]: inactive
NC1=NS(=O)(=O)Nc2nc(-c3ccc([N+](=O)[O-])o3)[nH]c21	31.3	> 25	–	–	–
